# In ChEMBL document CHEMBL1629526, “4-[1-(Substituted aryl/alkyl carbonyl)-benzoimidazol-2-yl]-benzenesulfonic acids: synthesis, antimicrobial activity, QSAR studies, and antiviral evaluation” (Eur J Med Chem, 2010):
# Key:
# Human alphaherpesvirus 2 = assay: Antiviral activity against Herpes simplex virus 2 G infected in HEL cells assessed as inhibition of virus induced cytopathicity after 2 to 4 days by MTS assay; format: functional, organism-based; details: Human alphaherpesvirus 2, strain G
# Bacillus subtilis = assay: Antimicrobial activity against Bacillus subtilis after 24 hrs by tube dilution method; format: functional
# How it was run: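 Serial dilutions in double-strength nutrient broth (I.P.) with ciprofloxacin as reference, tube dilution, incubated 37 °C for 24 h. MIC is the lowest concentration that inhibited growth.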
# Candida albicans = assay: Antimicrobial activity against Candida albicans after 48 hrs by tube dilution method; format: functional
# [1] = Cytotoxicity against MDCK cells assessed as altered cell morphology; format: cell-based, Canis lupus familiaris; details: dog
# How it was run: (§1)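 Uninfected cell cultures run alongside the antiviral assays, exposed to serial compound dilutions and incubated at 37 °C for 2–4 days. Toxicity was scored microscopically and reported as the minimum cytotoxic concentration (MCC), the lowest concentration causing a detectable change in normal cell morphology.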
# Escherichia coli = assay: Antimicrobial activity against Escherichia coli after 24 hrs by tube dilution method; format: functional
# Sindbis virus = assay: Antiviral activity against Sindbis virus infected in african green monkey Vero cells assessed as inhibition of virus induced cytopathicity after 2 to 4 days by MTS assay; format: functional, organism-based
# [2] = Cytotoxicity against human HeLa cells assessed as altered cell morphology; format: cell-based; how it was run: as §1
# Human alphaherpesvirus 1 [3] = assay: Antiviral activity against Herpes simplex virus 1 KOS infected in HEL cells assessed as inhibition of virus induced cytopathicity after 2 to 4 days by MTS assay; format: functional, organism-based; details: Human alphaherpesvirus 1, KOS
# Coxsackievirus B4 [4] = assay: Antiviral activity against coxsackievirus B4 infected in human HeLa cells assessed as inhibition of virus induced cytopathicity by visual scoring of CPE; format: functional, organism-based; details: Enterovirus B
# MDCK = assay: Cytotoxicity against MDCK cells assessed as cell viability by MTS assay; format: cell-based, Canis lupus familiaris; details: dog, mdck
# How it was run: (§2)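 Uninfected cultures were run in parallel with the antiviral assays. Viability was read by colorimetric formazan MTS assay.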
# [5] = Cytotoxicity against african green monkey Vero cells assessed as altered cell morphology; format: cell-based; details: chlorocebus sabaeus; how it was run: as §1
# Coxsackievirus B4 [6] = assay: Antiviral activity against coxsackievirus B4 infected in human HeLa cells assessed as inhibition of virus induced cytopathicity after 2 to 4 days by MTS assay; format: functional, organism-based; details: Enterovirus B
# Vaccinia virus = assay: Antiviral activity against Vaccinia virus infected in HEL cells assessed as inhibition of virus induced cytopathicity after 2 to 4 days by MTS assay; format: functional, organism-based; details: Orthopoxvirus vaccinia
# Aspergillus niger = assay: Antimicrobial activity against Aspergillus niger after 7 days by tube dilution method; format: functional; details: 168 h
# [7] = Cytotoxicity against cat CRFK cells assessed as cell viability by MTS assay; format: cell-based, Felis catus; details: crfk; how it was run: as §2
# Human alphaherpesvirus 1 [8] = assay: Antiviral activity against thymidine kinase deficient acyclovir-resistant Herpes simplex virus 1 KOS infected in HEL cells assessed as inhibition of virus induced cytopathicity after 2 to 4 days by MTS assay; format: functional, organism-based; details: Human alphaherpesvirus 1, KOS
# [9] = system: Vesicular stomatitis virus; assay: Antiviral activity against Vesicular stomatitis virus infected in HEL cells assessed as inhibition of virus induced cytopathicity after 2 to 4 days by MTS assay; format: functional, organism-based
# [10] = system: Respiratory syncytial virus; assay: Antiviral activity against Respiratory syncytial virus infected in human HeLa cells assessed as inhibition of virus induced cytopathicity after 2 to 4 days by MTS assay; format: functional, organism-based
# [11] = system: Vesicular stomatitis virus; assay: Antiviral activity against Vesicular stomatitis virus infected in human HeLa cells assessed as inhibition of virus induced cytopathicity by visual scoring of CPE; format: functional, organism-based
# [12] = Cytotoxicity against human HEL cells assessed as altered cell morphology; format: cell-based; how it was run: as §1
# Felid alphaherpesvirus 1 = assay: Antiviral activity against Feline herpesvirus 1 infected in cat CRFK cells assessed as inhibition of virus induced cytopathicity after 2 to 4 days by MTS assay; format: functional, organism-based; details: Felid alphaherpesvirus 1, CRFK
# Influenza A virus [13] = assay: Antiviral activity against Influenza A H3N2 virus subtype infected in MDCK cells assessed as inhibition of virus induced cytopathicity after 2 to 4 days by MTS assay; format: functional, organism-based
# Human respirovirus 3 = assay: Antiviral activity against parainfluenza-3 virus infected in african green monkey Vero cells assessed as inhibition of virus induced cytopathicity after 2 to 4 days by MTS assay; format: functional, organism-based; details: Human respirovirus 3, Vero
# [14] = system: Vesicular stomatitis virus; assay: Antiviral activity against Vesicular stomatitis virus infected in human HeLa cells assessed as inhibition of virus induced cytopathicity after 2 to 4 days by MTS assay; format: functional, organism-based
# Punta Toro virus = assay: Antiviral activity against Punta Toro virus infected in african green monkey Vero cells assessed as inhibition of virus induced cytopathicity after 2 to 4 days by MTS assay; format: functional, organism-based
# [15] = system: Respiratory syncytial virus; assay: Antiviral activity against Respiratory syncytial virus infected in human HeLa cells assessed as inhibition of virus induced cytopathicity by visual scoring of CPE; format: functional, organism-based
# [16] = system: Mammalian orthoreovirus 1; assay: Antiviral activity against Reovirus 1 virus infected in african green monkey Vero cells assessed as inhibition of virus induced cytopathicity after 2 to 4 days by MTS assay; format: functional, organism-based; details: Mammalian orthoreovirus 1, Vero
# Coxsackievirus B4 [17] = assay: Antiviral activity against Coxsackie virus B4 infected in african green monkey Vero cells assessed as inhibition of virus induced cytopathicity after 2 to 4 days by MTS assay; format: functional, organism-based; details: Enterovirus B
# Influenza B virus [18] = assay: Antiviral activity against Influenza B virus infected in MDCK cells assessed as inhibition of virus induced cytopathicity after 2 to 4 days by MTS assay; format: functional, organism-based
# Feline coronavirus = assay: Antiviral activity against Feline coronavirus infected in cat CRFK cells assessed as inhibition of virus induced cytopathicity after 2 to 4 days by MTS assay; format: functional, organism-based; details: Alphacoronavirus 1, CRFK
# Influenza A virus [19] = assay: Antiviral activity against Influenza A H3N2 virus subtype infected in MDCK cells assessed as inhibition of virus induced cytopathicity by visual scoring of CPE; format: functional, organism-based
# HeLa = assay: Cytotoxicity against human HeLa cells assessed as cell viability by MTS assay; format: cell-based; details: hela; how it was run: as §2
# Influenza B virus [20] = assay: Antiviral activity against Influenza B virus infected in MDCK cells assessed as inhibition of virus induced cytopathicity by visual scoring of CPE; format: functional, organism-based
# Staphylococcus aureus = assay: Antimicrobial activity against Staphylococcus aureus after 24 hrs by tube dilution method; format: functional
Structure (SMILES),EC50 (Human alphaherpesvirus 2) [µg/mL],MBC (Bacillus subtilis) [µg/mL],MFC (Candida albicans) [µg/mL],MCC [1] [µg/mL],MBC (Escherichia coli) [µg/mL],EC50 (Sindbis virus) [µg/mL],MCC [2] [µg/mL],EC50 (Human alphaherpesvirus 1 [3]) [µg/mL],EC50 (Coxsackievirus B4 [4]) [µg/mL],CC50 (MDCK) [µg/mL],MCC [5] [µg/mL],EC50 (Coxsackievirus B4 [6]) [µg/mL],EC50 (Vaccinia virus) [µg/mL],MFC (Aspergillus niger) [µg/mL],CC50 [7] [µg/mL],EC50 (Human alphaherpesvirus 1 [8]) [µg/mL],EC50 [9] [µg/mL],EC50 [10] [µg/mL],EC50 [11] [µg/mL],MCC [12] [µg/mL],other results
COc1ccc(C(=O)n2c(-c3ccc(S(=O)(=O)O)cc3)nc3ccccc32)cc1,> 100,> 50,> 50,> 100,3.12,> 100,> 100,> 100,> 100,> 100,> 100,> 100,> 100,> 50,> 100,> 100,> 100,> 100,> 100,> 100,EC50 (Felid alphaherpesvirus 1): > 100 µg/mL; EC50 (Influenza A virus [13]): > 100 µg/mL; EC50 (Human respirovirus 3): > 100 µg/mL; EC50 [14]: > 100 µg/mL; EC50 (Punta Toro virus): > 100 µg/mL; EC50 [15]: > 100 µg/mL; EC50 [16]: > 100 µg/mL; EC50 (Coxsackievirus B4 [17]): > 100 µg/mL; EC50 (Influenza B virus [18]): > 100 µg/mL; EC50 (Feline coronavirus): > 100 µg/mL; EC50 (Influenza A virus [19]): > 100 µg/mL; CC50 (HeLa): > 100 µg/mL; EC50 (Influenza B virus [20]): > 100 µg/mL; MBC (Staphylococcus aureus): > 50 µg/mL
O=C(c1ccc([N+](=O)[O-])cc1)n1c(-c2ccc(S(=O)(=O)O)cc2)nc2ccccc21,> 100,50,25,> 100,1.56,> 100,> 100,> 100,> 100,> 100,> 100,> 100,> 100,> 50,> 100,> 100,> 100,> 100,> 100,> 100,EC50 (Felid alphaherpesvirus 1): > 100 µg/mL; EC50 (Influenza A virus [13]): > 100 µg/mL; EC50 (Human respirovirus 3): > 100 µg/mL; EC50 [14]: > 100 µg/mL; EC50 (Punta Toro virus): > 100 µg/mL; EC50 [15]: > 100 µg/mL; EC50 [16]: > 100 µg/mL; EC50 (Coxsackievirus B4 [17]): > 100 µg/mL; EC50 (Influenza B virus [18]): > 100 µg/mL; EC50 (Feline coronavirus): > 100 µg/mL; EC50 (Influenza A virus [19]): > 100 µg/mL; CC50 (HeLa): > 100 µg/mL; EC50 (Influenza B virus [20]): > 100 µg/mL; MBC (Staphylococcus aureus): 50 µg/mL
Cc1ccc(C(=O)n2c(-c3ccc(S(=O)(=O)O)cc3)nc3ccccc32)cc1,> 100,6.25,50,> 100,25,> 100,> 100,> 100,> 100,> 100,> 100,> 100,> 100,> 50,> 100,> 100,> 100,> 100,> 100,> 100,EC50 (Felid alphaherpesvirus 1): > 100 µg/mL; EC50 (Influenza A virus [13]): > 100 µg/mL; EC50 (Human respirovirus 3): > 100 µg/mL; EC50 [14]: > 100 µg/mL; EC50 (Punta Toro virus): > 100 µg/mL; EC50 [15]: > 100 µg/mL; EC50 [16]: > 100 µg/mL; EC50 (Coxsackievirus B4 [17]): > 100 µg/mL; EC50 (Influenza B virus [18]): > 100 µg/mL; EC50 (Feline coronavirus): > 100 µg/mL; EC50 (Influenza A virus [19]): > 100 µg/mL; CC50 (HeLa): > 100 µg/mL; EC50 (Influenza B virus [20]): > 100 µg/mL; MBC (Staphylococcus aureus): 12.5 µg/mL
C/C=C/C(=O)n1c(-c2ccc(S(=O)(=O)O)cc2)nc2ccccc21,> 100,50,> 50,> 100,12.5,> 100,> 100,> 100,> 100,> 100,> 100,> 100,> 100,> 50,> 100,> 100,> 100,> 100,> 100,> 100,EC50 (Felid alphaherpesvirus 1): > 100 µg/mL; EC50 (Influenza A virus [13]): > 100 µg/mL; EC50 (Human respirovirus 3): > 100 µg/mL; EC50 [14]: > 100 µg/mL; EC50 (Punta Toro virus): > 100 µg/mL; EC50 [15]: > 100 µg/mL; EC50 [16]: > 100 µg/mL; EC50 (Coxsackievirus B4 [17]): > 100 µg/mL; EC50 (Influenza B virus [18]): > 100 µg/mL; EC50 (Feline coronavirus): > 100 µg/mL; EC50 (Influenza A virus [19]): > 100 µg/mL; CC50 (HeLa): > 100 µg/mL; EC50 (Influenza B virus [20]): > 100 µg/mL; MBC (Staphylococcus aureus): 12.5 µg/mL
